Reference: ChEMBL document CHEMBL5058577, “EUbOPEN Chemogenomics Library 2 (Multiplex)” (2022)

Tested on: Fibroblast
Experiment: Multiplex assay against human fibroblast
Format: toxicity, cell-based
In short: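 Per cents of healthy-nucleus cells form the tubulin, mitochondrial-mass and membrane-permeability phenotype values. Live cells were stained at seeding with Hoechst33342, BioTracker Green Microtubule Cytoskeleton Dye, MitoTracker Red and Annexin V Alexa Fluor 680. After compound addition they were imaged on a CQ1 microscope at 37°C and 5% CO2, and CellPathfinder machine-learning gating split them into Hoechst high-intensity objects or normal cells, normal cells into healthy, pyknosed or fragmented nuclei, and pyknosed cells into mitotic or apoptotic.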

[1] = 12 h, 1 µM, compound concentration 1 uM, replicate 1
[2] = 12 h, 1 µM, compound concentration 1 uM, replicate 2
[3] = 12 h, 10 µM, compound concentration 10 uM, replicate 1
[4] = 12 h, 10 µM, compound concentration 10 uM, replicate 2
[5] = 24 h, 1 µM, compound concentration 1 uM, replicate 1
[6] = 24 h, 1 µM, compound concentration 1 uM, replicate 2
[7] = 24 h, 10 µM, compound concentration 10 uM, replicate 1
[8] = 24 h, 10 µM, compound concentration 10 uM, replicate 2
[9] = 48 h, 1 µM, compound concentration 1 uM, replicate 1
[10] = 48 h, 1 µM, compound concentration 1 uM, replicate 2
[11] = 48 h, 10 µM, compound concentration 10 uM, replicate 1
[12] = 48 h, 10 µM, compound concentration 10 uM, replicate 2

Compound: O=C1COc2nccc(-c3ccccc3F)c2CN1Cc1cc(C(F)(F)F)cc(C(F)(F)F)c1
- Population Apoptotic (%) [1]: 38%
- Population Fragmented Nuclei (%) [1]: 12%
- Population Healthy Nuclei (%) [1]: 74%
- Population Hoechst High Intensity Objects (%) [1]: 2%
- Population Membrane Permeable-Phenotype (%) [1]: 1%
- Population Mitochondria Different-Phenotype (%) [1]: 7%
- Population Mitotic Cells (%) [1]: 61%
- Population Normal (%) [1]: 97%
- Population Pyknosed Nuclei (%) [1]: 13%
- Population Tubulin-Different-Phenotype (%) [1]: 27%
- Total Cell Count [1]: 195
- Population Apoptotic (%) [2]: 29%
- Population Fragmented Nuclei (%) [2]: 17%
- Population Healthy Nuclei (%) [2]: 62%
- Population Hoechst High Intensity Objects (%) [2]: 0%
- Population Mitochondria Different-Phenotype (%) [2]: 5%
- Population Mitotic Cells (%) [2]: 70%
- Population Normal (%) [2]: 99%
- Population Pyknosed Nuclei (%) [2]: 20%
- Population Tubulin-Different-Phenotype (%) [2]: 32%
- Total Cell Count [2]: 135
- Population Apoptotic (%) [3]: 54%
- Population Fragmented Nuclei (%) [3]: 15%
- Population Healthy Nuclei (%) [3]: 69%
- Population Hoechst High Intensity Objects (%) [3]: 5%
- Population Membrane Permeable-Phenotype (%) [3]: 0%
- Population Mitochondria Different-Phenotype (%) [3]: 10%
- Population Mitotic Cells (%) [3]: 45%
- Population Normal (%) [3]: 94%
- Population Pyknosed Nuclei (%) [3]: 14%
- Population Tubulin-Different-Phenotype (%) [3]: 66%
- Total Cell Count [3]: 161
- Population Apoptotic (%) [4]: 37%
- Population Fragmented Nuclei (%) [4]: 24%
- Population Healthy Nuclei (%) [4]: 51%
- Population Hoechst High Intensity Objects (%) [4]: 8%
- Population Membrane Permeable-Phenotype (%) [4]: 4%
- Population Mitochondria Different-Phenotype (%) [4]: 12%
- Population Mitotic Cells (%) [4]: 62%
- Population Normal (%) [4]: 91%
- Population Pyknosed Nuclei (%) [4]: 23%
- Population Tubulin-Different-Phenotype (%) [4]: 50%
- Total Cell Count [4]: 132
- Population Apoptotic (%) [5]: 53%
- Population Fragmented Nuclei (%) [5]: 11%
- Population Healthy Nuclei (%) [5]: 74%
- Population Hoechst High Intensity Objects (%) [5]: 3%
- Population Membrane Permeable-Phenotype (%) [5]: 0%
- Population Mitochondria Different-Phenotype (%) [5]: 6%
- Population Mitotic Cells (%) [5]: 46%
- Population Normal (%) [5]: 96%
- Population Pyknosed Nuclei (%) [5]: 14%
- Population Tubulin-Different-Phenotype (%) [5]: 23%
- Total Cell Count [5]: 203
- Population Apoptotic (%) [6]: 34%
- Population Fragmented Nuclei (%) [6]: 20%
- Population Healthy Nuclei (%) [6]: 58%
- Population Hoechst High Intensity Objects (%) [6]: 2%
- Population Membrane Permeable-Phenotype (%) [6]: 2%
- Population Mitochondria Different-Phenotype (%) [6]: 3%
- Population Mitotic Cells (%) [6]: 65%
- Population Normal (%) [6]: 97%
- Population Pyknosed Nuclei (%) [6]: 20%
- Population Tubulin-Different-Phenotype (%) [6]: 39%
- Total Cell Count [6]: 142
- Population Apoptotic (%) [7]: 66%
- Population Fragmented Nuclei (%) [7]: 18%
- Population Healthy Nuclei (%) [7]: 71%
- Population Hoechst High Intensity Objects (%) [7]: 3%
- Population Membrane Permeable-Phenotype (%) [7]: 0%
- Population Mitochondria Different-Phenotype (%) [7]: 11%
- Population Mitotic Cells (%) [7]: 33%
- Population Normal (%) [7]: 96%
- Population Pyknosed Nuclei (%) [7]: 9%
- Population Tubulin-Different-Phenotype (%) [7]: 57%
- Total Cell Count [7]: 162
- Population Apoptotic (%) [8]: 55%
- Population Fragmented Nuclei (%) [8]: 26%
- Population Healthy Nuclei (%) [8]: 56%
- Population Hoechst High Intensity Objects (%) [8]: 6%
- Population Membrane Permeable-Phenotype (%) [8]: 7%
- Population Mitochondria Different-Phenotype (%) [8]: 5%
- Population Mitotic Cells (%) [8]: 45%
- Population Normal (%) [8]: 93%
- Population Pyknosed Nuclei (%) [8]: 16%
- Population Tubulin-Different-Phenotype (%) [8]: 61%
- Total Cell Count [8]: 129
- Population Apoptotic (%) [9]: 75%
- Population Fragmented Nuclei (%) [9]: 16%
- Population Healthy Nuclei (%) [9]: 75%
- Population Hoechst High Intensity Objects (%) [9]: 5%
- Population Membrane Permeable-Phenotype (%) [9]: 0%
- Population Mitochondria Different-Phenotype (%) [9]: 4%
- Population Mitotic Cells (%) [9]: 25%
- Population Normal (%) [9]: 94%
- Population Pyknosed Nuclei (%) [9]: 8%
- Population Tubulin-Different-Phenotype (%) [9]: 28%
- Total Cell Count [9]: 210
- Population Apoptotic (%) [10]: 31%
- Population Fragmented Nuclei (%) [10]: 29%
- Population Healthy Nuclei (%) [10]: 55%
- Population Hoechst High Intensity Objects (%) [10]: 6%
- Population Membrane Permeable-Phenotype (%) [10]: 1%
- Population Mitochondria Different-Phenotype (%) [10]: 1%
- Population Mitotic Cells (%) [10]: 68%
- Population Normal (%) [10]: 93%
- Population Pyknosed Nuclei (%) [10]: 14%
- Population Tubulin-Different-Phenotype (%) [10]: 25%
- Total Cell Count [10]: 143
- Population Apoptotic (%) [11]: 72%
- Population Fragmented Nuclei (%) [11]: 20%
- Population Healthy Nuclei (%) [11]: 72%
- Population Hoechst High Intensity Objects (%) [11]: 2%
- Population Membrane Permeable-Phenotype (%) [11]: 0%
- Population Mitochondria Different-Phenotype (%) [11]: 14%
- Population Mitotic Cells (%) [11]: 27%
- Population Normal (%) [11]: 97%
- Population Pyknosed Nuclei (%) [11]: 6%
- Population Tubulin-Different-Phenotype (%) [11]: 62%
- Total Cell Count [11]: 172
- Population Apoptotic (%) [12]: 60%
- Population Fragmented Nuclei (%) [12]: 39%
- Population Healthy Nuclei (%) [12]: 49%
- Population Hoechst High Intensity Objects (%) [12]: 5%
- Population Membrane Permeable-Phenotype (%) [12]: 1%
- Population Mitochondria Different-Phenotype (%) [12]: 8%
- Population Mitotic Cells (%) [12]: 40%
- Population Normal (%) [12]: 94%
- Population Pyknosed Nuclei (%) [12]: 11%
- Population Tubulin-Different-Phenotype (%) [12]: 47%
- Total Cell Count [12]: 144
